Publication PMC7049346 (Haematologica, 2019)

Tests used:
[1] = target: PDE8B (Homo sapiens, UniProt O95263); assay: PDE enzyme inhibition, radiometric assay; assay type: biochemical
In short: (§1)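 Recombinant human PDE enzymes (33 in the panel) were incubated in vitro with increasing concentrations of the test compound. Enzyme activity was measured radiometrically and IC50 values derived.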

[2] = test system: K562 cells; assay: HbF induction in K562 cells; assay type: cell-based, human; details: 72 h
[3] = target: PDE4D3 (Homo sapiens, UniProt Q08499); assay: PDE enzyme inhibition, radiometric assay; assay type: biochemical
PDE4D3, sequence (Q08499 1-673 isoform Q08499-2): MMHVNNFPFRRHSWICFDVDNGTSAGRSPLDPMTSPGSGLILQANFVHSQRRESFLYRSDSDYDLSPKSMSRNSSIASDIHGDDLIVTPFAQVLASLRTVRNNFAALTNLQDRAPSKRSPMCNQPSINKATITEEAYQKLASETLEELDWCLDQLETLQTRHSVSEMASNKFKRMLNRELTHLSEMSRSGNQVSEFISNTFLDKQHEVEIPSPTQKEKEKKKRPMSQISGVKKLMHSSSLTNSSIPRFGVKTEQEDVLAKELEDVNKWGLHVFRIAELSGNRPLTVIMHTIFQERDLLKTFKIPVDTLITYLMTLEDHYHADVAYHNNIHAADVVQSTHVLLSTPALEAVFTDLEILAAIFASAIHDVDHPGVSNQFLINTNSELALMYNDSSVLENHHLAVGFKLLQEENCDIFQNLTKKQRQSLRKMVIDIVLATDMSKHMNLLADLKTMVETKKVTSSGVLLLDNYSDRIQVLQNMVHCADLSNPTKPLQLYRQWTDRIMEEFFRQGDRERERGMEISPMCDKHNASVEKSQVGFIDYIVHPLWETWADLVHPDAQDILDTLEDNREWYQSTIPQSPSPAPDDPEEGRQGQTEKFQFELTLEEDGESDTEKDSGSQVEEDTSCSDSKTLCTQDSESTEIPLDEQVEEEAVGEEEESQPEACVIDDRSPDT
In short: as §1

[4] = test system: HbSS-Townes mice; assay: Townes SCD model, 30 days daily oral dosing; assay type: in vivo; details: 30 days
[5] = target: PDE10A2 (Homo sapiens, UniProt Q9Y233); assay: PDE enzyme inhibition, radiometric assay; assay type: biochemical
PDE10A2, sequence (Q9Y233 267-1055): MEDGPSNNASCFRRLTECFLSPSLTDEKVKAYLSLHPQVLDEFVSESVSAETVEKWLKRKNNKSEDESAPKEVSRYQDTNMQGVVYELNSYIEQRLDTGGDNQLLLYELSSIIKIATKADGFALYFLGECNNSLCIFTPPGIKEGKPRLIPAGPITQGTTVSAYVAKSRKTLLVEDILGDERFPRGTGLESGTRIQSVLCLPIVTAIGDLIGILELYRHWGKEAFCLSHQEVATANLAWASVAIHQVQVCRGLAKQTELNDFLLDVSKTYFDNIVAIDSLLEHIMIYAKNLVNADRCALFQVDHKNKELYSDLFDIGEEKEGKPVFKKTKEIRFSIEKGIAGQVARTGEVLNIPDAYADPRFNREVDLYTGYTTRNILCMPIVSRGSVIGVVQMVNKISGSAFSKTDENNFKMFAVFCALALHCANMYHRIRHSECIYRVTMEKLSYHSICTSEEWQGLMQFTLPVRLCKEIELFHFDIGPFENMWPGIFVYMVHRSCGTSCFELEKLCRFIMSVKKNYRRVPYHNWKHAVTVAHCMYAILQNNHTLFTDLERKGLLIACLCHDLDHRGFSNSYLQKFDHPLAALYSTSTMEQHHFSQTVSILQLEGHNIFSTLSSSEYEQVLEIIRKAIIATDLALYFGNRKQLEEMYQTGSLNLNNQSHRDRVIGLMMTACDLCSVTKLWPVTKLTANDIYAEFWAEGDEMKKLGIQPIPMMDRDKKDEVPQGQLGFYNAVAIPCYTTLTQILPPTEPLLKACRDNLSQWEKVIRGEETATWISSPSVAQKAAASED
In short: as §1

[6] = target: PDE9A2 (Homo sapiens, UniProt O76083); assay: PDE enzyme inhibition, radiometric assay; assay type: biochemical; details: IC50, recombinant human PDE9A2
PDE9A2, sequence (O76083 1-533 isoform O76083-2): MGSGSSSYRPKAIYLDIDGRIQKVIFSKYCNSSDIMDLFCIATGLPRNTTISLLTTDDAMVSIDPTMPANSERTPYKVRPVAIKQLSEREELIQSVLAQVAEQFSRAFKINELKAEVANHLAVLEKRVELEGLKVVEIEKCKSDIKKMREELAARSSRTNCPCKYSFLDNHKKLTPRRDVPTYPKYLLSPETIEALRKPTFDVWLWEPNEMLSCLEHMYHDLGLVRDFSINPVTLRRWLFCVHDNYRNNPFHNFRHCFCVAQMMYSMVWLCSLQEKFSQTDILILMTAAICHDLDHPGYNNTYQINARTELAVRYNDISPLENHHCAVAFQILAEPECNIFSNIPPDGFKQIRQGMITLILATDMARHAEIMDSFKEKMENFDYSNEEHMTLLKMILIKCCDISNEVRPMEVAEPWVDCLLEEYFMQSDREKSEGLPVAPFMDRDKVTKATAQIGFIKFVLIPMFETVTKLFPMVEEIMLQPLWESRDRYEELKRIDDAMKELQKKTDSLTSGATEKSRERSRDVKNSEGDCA
In short: as §1

[7] = target: PDE4B2 (Homo sapiens, UniProt Q07343); assay: PDE enzyme inhibition, radiometric assay; assay type: biochemical
PDE4B2, sequence (Q07343 1-564 isoform Q07343-2): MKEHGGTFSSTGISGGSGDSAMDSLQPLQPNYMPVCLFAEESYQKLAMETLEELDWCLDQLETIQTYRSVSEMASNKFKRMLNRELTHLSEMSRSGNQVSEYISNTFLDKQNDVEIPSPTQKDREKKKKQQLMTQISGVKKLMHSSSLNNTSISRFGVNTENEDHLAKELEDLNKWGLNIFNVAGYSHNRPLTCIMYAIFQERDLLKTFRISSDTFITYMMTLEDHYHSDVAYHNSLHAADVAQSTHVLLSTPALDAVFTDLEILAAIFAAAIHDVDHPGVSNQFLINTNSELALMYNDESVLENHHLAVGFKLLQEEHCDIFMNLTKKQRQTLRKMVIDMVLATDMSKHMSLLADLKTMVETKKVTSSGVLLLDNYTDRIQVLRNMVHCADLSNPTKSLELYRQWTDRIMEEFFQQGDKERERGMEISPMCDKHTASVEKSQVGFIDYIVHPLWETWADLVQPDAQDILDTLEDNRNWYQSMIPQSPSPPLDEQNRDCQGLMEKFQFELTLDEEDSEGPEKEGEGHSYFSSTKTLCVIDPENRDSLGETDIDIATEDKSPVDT
In short: as §1

PDE8B, sequence (O95263 whole entry): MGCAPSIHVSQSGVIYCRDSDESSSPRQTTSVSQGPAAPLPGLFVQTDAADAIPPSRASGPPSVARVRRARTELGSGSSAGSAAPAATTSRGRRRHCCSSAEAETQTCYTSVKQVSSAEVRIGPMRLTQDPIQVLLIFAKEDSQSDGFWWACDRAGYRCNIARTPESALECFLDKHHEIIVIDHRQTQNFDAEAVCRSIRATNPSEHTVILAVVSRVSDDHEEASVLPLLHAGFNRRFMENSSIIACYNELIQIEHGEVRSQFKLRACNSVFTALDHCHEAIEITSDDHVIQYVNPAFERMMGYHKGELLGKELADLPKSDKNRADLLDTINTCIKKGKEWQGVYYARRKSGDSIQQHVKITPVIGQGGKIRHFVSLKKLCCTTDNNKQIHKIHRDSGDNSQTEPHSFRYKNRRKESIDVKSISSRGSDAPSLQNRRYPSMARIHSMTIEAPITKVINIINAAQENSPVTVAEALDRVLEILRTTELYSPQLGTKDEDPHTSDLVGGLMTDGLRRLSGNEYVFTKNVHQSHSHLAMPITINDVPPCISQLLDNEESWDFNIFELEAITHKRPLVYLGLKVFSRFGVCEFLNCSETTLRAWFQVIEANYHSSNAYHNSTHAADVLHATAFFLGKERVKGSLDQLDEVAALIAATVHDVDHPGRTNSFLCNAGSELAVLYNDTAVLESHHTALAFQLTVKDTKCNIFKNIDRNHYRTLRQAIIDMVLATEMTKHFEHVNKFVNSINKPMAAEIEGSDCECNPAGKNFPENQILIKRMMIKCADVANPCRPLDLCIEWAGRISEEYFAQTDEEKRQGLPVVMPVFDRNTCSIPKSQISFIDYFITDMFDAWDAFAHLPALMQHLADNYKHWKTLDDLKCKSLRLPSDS

SMILES: C[C@@H]1CN(Cc2ncccn2)C[C@H]1c1cn2c(C3CCOCC3)ncc2c(=O)[nH]1 [IMR-687]
- IC50 [1]: > 100 µM
- HbF induction (ELISA) [2]: dose-dependently induced more HbF than either BAY73-6691 or BAY 41-2271
- HbF induction relative to a dose of HU that demonstrated cytotoxicity ([2]; 10 μM IMR-687): 4.6 times
- IC50 [3]: > 100 µM
- WBC lower than vehicle ([4]; 30 mg/kg): 36%
- increase in Hb ([4]; 30 mg/kg): 1.5 g/dL
- increase in hematocrit ([4]; 30 mg/kg): 10%
- increase in mature RBC ([4]; 30 mg/kg): 27%
- increase in plasma nitrite levels ([4]; 30 mg/kg): ~2.5 fold
- reduction in reticulocyte counts ([4]; 30 mg/kg): 36%
- reduction of MPO levels ([4]; 30 mg/kg): 2.3 fold
- reduction of plasma bilirubin and LDH vs vehicle treated SS mice ([4]; 30 mg/kg): over 2 fold
- reduction of plasma free Hb levels ([4]; 30 mg/kg): over 55%
- lung MPO levels ([4]; 30 mg/kg, HbSS-Townes vehicle 3.1 mU/L, P<0.0001): 1.3 mU/L
- reduction of lung arginase vs vehicle ([4]; 30 mg/kg, P<0.0001): 25%
- plasma bilirubin ([4]; 30 mg/kg, P<0.01): 4.7 mg/dL
- LDH activity ([4]; 30 mg/kg, P<0.05): 102 AU
- plasma nitrite levels ([4]; 30 mg/kg, untreated SS mice 0.56 mg/mL, P<0.05): 1.39 mg/mL
- WBC count ([4]; 30 mg/kg, vehicle 38.2×10^9/L, P<0.05): 2.41e+10 L⁻¹
- decrease in sickled RBC vs vehicle ([4]; 30 mg/kg/day): 2 fold
- increase in the percent of HbF+ F-cells vs vehicle ([4]; 30 mg/kg/day): greater than 3 fold
- percent of HbF+ F-cells ([4]; 30 mg/kg/day, vehicle 8.4%): 27.3%
- percent sickled RBC ([4]; 30 mg/kg/day, vehicle 56.3%): 24.4%
- IC50 [5]: > 100 µM
- IC50 [6]: 0.01 µM
- IC50 [7]: > 100 µM
